Measured values reported in ChEMBL document CHEMBL3745598, “Synthesis and biological evaluation of disubstituted amidoxanthones as potential telomeric G-quadruplex DNA-binding and apoptosis-inducing agents” (Bioorg Med Chem, 2016).
Activity calls are given as the source filed them. No cut-off for these calls is given here.

How the values were obtained:
HeLa [1] = assay: Induction of apoptosis in human HeLa cells assessed as nuclear fragmentation after 24 hrs by AO/EB staining-based fluorescent microscopic analysis; type: functional, cell-based
Procedure, shortened: (§1)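 HeLa monolayers were grown in 24-well plates and exposed for 24 h at 0, 5, 10, 20 and 40 µM. Cells were stained 10 min with AO/EB dye mix (100 µg/mL each) and washed with PBS. Morphology was then viewed by fluorescence microscopy: chromatin condensation, nuclear fragmentation, and membrane integrity.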

HeLa [2] = assay: Antiproliferative activity against human HeLa cells after 44 hrs by MTT assay; type: functional, cell-based
Procedure, shortened: (§2)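 HeLa, A549, SGC-7901 and MCF-7 cells seeded at 5 × 10^4 per well in DMEM at 37 °C, 5% CO2, incubated overnight. Cells were then treated at […], with 0.5% DMSO as control. MTT added for 4 h at 37 °C, formazan dissolved in DMSO, absorbance read at 570 nm. Inhibition % = (1 − Atreatment/Acontrol) × 100. Triplicate wells, each experiment repeated at least three times.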

A549 = assay: Antiproliferative activity against human A549 cells after 44 hrs by MTT assay; type: functional, cell-based; details: for IC50: A549, 44 h; procedure, shortened: as §2
[3] = (§3) Antiproliferative activity against human SGC7901 cells after 44 hrs by MTT assay; type: functional, cell-based; details: SGC-7901, 44 h; procedure, shortened: as §2
SGC-7901 = assay: as §3; type: functional, cell-based; procedure, shortened: as §2
MCF7 = assay: Antiproliferative activity against human MCF7 cells after 44 hrs by MTT assay; type: functional, cell-based; details: for IC50: MCF7, 44 h; procedure, shortened: as §2
HeLa [4] = assay: Induction of apoptosis in human HeLa cells assessed as chromatin condensation after 24 hrs by AO/EB staining-based fluorescent microscopic analysis; type: functional, cell-based; procedure, shortened: as §1
Homo sapiens [5] = species on record: Homo sapiens; assay: Binding affinity to HTG21 G-quadruplex DNA assessed as transition temperature using K+ buffer at 1:1 compound to DNA ratio by CD spectrometric analysis (reference value: 64.6 degC)
Procedure, shortened: (§4)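 CD melting of HTG21 at 5 µM with ligand at 5 µM (1:1). Buffer was Tris–HCl 10 mM, pH 7.4, containing KCl or NaCl. Signal was monitored at 295 nm and curves were normalized to obtain the melting temperature. HTG21 was pre-annealed at 95 °C for 5 min, cooled slowly, and held at 4 °C overnight.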

Homo sapiens [6] = species on record: Homo sapiens; assay: Binding affinity to HTG21 G-quadruplex DNA assessed as hypochromicity by electronic absorption spectroscopic analysis
Procedure, shortened: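 Absorption titration with ligand fixed at […] and HTG21 added at […], in Tris–HCl 10 mM, pH 7.4, containing KCl or NaCl. HTG21 was annealed at 95 °C for 5 min, cooled slowly, and held at 4 °C overnight. Absorbance decrease was followed. Binding constant was taken from a plot of [DNA]/(εa−εf) versus [DNA].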

Calf thymus DNA [7] = assay: Binding affinity to calf thymus DNA assessed as hypochromicity by electronic absorption spectroscopic analysis; type: nucleic-acid assay; details: Bos taurus
Homo sapiens [8] = species on record: Homo sapiens; assay: Binding affinity to HTG21 G-quadruplex DNA at 5 uM by fluorescence emission spectroscopic analysis
Procedure, shortened: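 Fluorescence emission titration with ligand fixed at […] and annealed HTG21 varied up to […]. Buffer was Tris–HCl 10 mM, pH 7.4, containing KCl or NaCl. Quenching was plotted as F0/F versus [HTG21]/[compound] and fitted.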

Calf thymus DNA [9] = assay: Binding affinity to calf thymus DNA at 5 uM by fluorescence emission spectroscopic analysis; type: nucleic-acid assay; details: Bos taurus
Homo sapiens [10] = species on record: Homo sapiens; assay: Binding affinity to HT6 G-quadruplex DNA at 0.5 to 1 compound to DNA ratio by NMR spectroscopic analysis
Procedure, shortened: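 1H NMR at 25 °C on d(TTAGGG) 0.2 mM in 90% H2O/10% D2O with 150 mM KCl and 25 mM potassium phosphate, pH 7.0. Compound/quadruplex ratios were 0, 0.5 and 1. Watergate water suppression was used, and imino proton signals were monitored. Oligonucleotide was HPLC-purified.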

Homo sapiens [11] = species on record: Homo sapiens; assay: Stabilization of HTG21 G-quadruplex DNA at 2.5 to 15 uM by PCR-stop assay
Procedure, shortened: (§5)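 PCR-stop on forward primer HTG21 or mutant HTG21mu with reverse primer RevHTG21, each primer 0.4 µM. Mixes contained 0.2 mM dNTP and 1.5 U Taq in 1× Thermopol buffer (20 mM Tris–HCl, 10 mM KCl, 10 mM (NH4)2SO4, 2 mM MgSO4, 0.1% Triton X-100, pH 8.8). Ligand was tested at 0–15 µM. Products were resolved by electrophoresis and imaged under UV.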

Homo sapiens [12] = species on record: Homo sapiens; assay: Stabilization of HTG21mu G-quadruplex DNA at 15 uM by PCR-stop assay; procedure, shortened: as §5
Homo sapiens [13] = species on record: Homo sapiens; assay: Binding affinity to HTG21 G-quadruplex DNA assessed as transition temperature using Na+ buffer at 1:1 compound to DNA ratio by CD spectrometric analysis (reference value: 55.1 degC); procedure, shortened: as §4
HeLa [14] = assay: Induction of apoptosis in human HeLa cells assessed as early apoptotic cells at 40 uM after 24 hrs by annexin V-FITC/propidium iodide staining-based flow cytometric analysis (reference value: 0.11%); type: functional
Procedure, shortened: (§6)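 HeLa cells were seeded at 3 × 10^5 per well in DMEM at 37 °C, 5% CO2, and treated with 0, 10, 20 or 40 µM for 24 h. Cells were trypsinized, washed in cold PBS, resuspended in binding buffer, and stained with Annexin V-FITC plus PI for 20 min in the dark. Flow cytometry quadrants defined early (Annexin+/PI−) and late (Annexin+/PI+) apoptotic cells.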

HeLa [15] = assay: Induction of apoptosis in human HeLa cells assessed as increase in apoptotic ratio after 24 hrs by annexin V-FITC/propidium iodide staining-based flow cytometric analysis; type: functional, cell-based; procedure, shortened: as §6
HeLa [16] = assay: Induction of apoptosis in human HeLa cells assessed as late apoptotic cells at 40 uM after 24 hrs by annexin V-FITC/propidium iodide staining-based flow cytometric analysis (reference value: 0.36%); type: functional; procedure, shortened: as §6
HeLa [17] = assay: Induction of apoptosis in human HeLa cells assessed as early apoptotic cells at 20 uM after 24 hrs by annexin V-FITC/propidium iodide staining-based flow cytometric analysis (reference value: 0.11%); type: functional; procedure, shortened: as §6
HeLa [18] = assay: Induction of apoptosis in human HeLa cells assessed as late apoptotic cells at 20 uM after 24 hrs by annexin V-FITC/propidium iodide staining-based flow cytometric analysis (reference value: 0.36%); type: functional; procedure, shortened: as §6
HeLa [19] = assay: Induction of apoptosis in human HeLa cells assessed as early apoptotic cells at 10 uM after 24 hrs by annexin V-FITC/propidium iodide staining-based flow cytometric analysis (reference value: 0.11%); type: functional; procedure, shortened: as §6
HeLa [20] = assay: Induction of apoptosis in human HeLa cells assessed as late apoptotic cells at 10 uM after 24 hrs by annexin V-FITC/propidium iodide staining-based flow cytometric analysis (reference value: 0.36%); type: functional; procedure, shortened: as §6

| IC50 (HeLa [2]) [µM] | IC50 (A549) [µM] | IC50 (MCF7) [µM] | Compound | Activity (HeLa [1]) | Activity (HeLa [2]) | Activity (A549) | IC50 [3] [µM] | Activity (SGC-7901) | Activity (MCF7) | Activity (HeLa [4]) | also measured |
| --- | --- | --- | --- | --- | --- | --- | --- | --- | --- | --- | --- |
| > 100 | > 100 | 83.9 | O=C(CN1CCCCC1)Nc1ccc2oc3ccc(NC(=O)CN4CCCCC4)cc3c(=O)c2c1 | Dose-dependent effect | Dose-dependent effect | Dose-dependent effect | 86.7 | Dose-dependent effect | Dose-dependent effect | Dose-dependent effect | – |
| 13.2 | 18.7 | 23 | CN(C)CC(=O)Nc1ccc2oc3ccc(NC(=O)CN(C)C)cc3c(=O)c2c1 | Dose-dependent effect | Dose-dependent effect | Dose-dependent effect | 17.3 | Dose-dependent effect | Dose-dependent effect | Dose-dependent effect | T (Homo sapiens [5]): 70.3 °C; Kb (Homo sapiens [6]): 2.89 ×10⁴ /M; Kb (Calf thymus DNA [7]): 0.46 ×10⁴ /M; Activity (Homo sapiens [8]): Active; Activity (Calf thymus DNA [9]): inactive; Activity (Homo sapiens [10]): Active; Activity (Homo sapiens [11]): Active; Activity (Homo sapiens [12]): inactive; T (Homo sapiens [13]): 60.8 °C; Activity (HeLa [14]): 32.07%; Activity (HeLa [15]): Dose-dependent effect; Activity (HeLa [16]): 60.78%; Activity (HeLa [17]): 22.69%; Activity (HeLa [18]): 18.24%; Activity (HeLa [19]): 12.36%; Activity (HeLa [20]): 9.45% |
| > 100 | 80.5 | > 100 | O=C(CN1CCOCC1)Nc1ccc2oc3ccc(NC(=O)CN4CCOCC4)cc3c(=O)c2c1 | Dose-dependent effect | Dose-dependent effect | Dose-dependent effect | 84.9 | Dose-dependent effect | Dose-dependent effect | Dose-dependent effect | – |
| 20.4 | 19.9 | 26.6 | CCN(CC)CC(=O)Nc1ccc2oc3ccc(NC(=O)CN(CC)CC)cc3c(=O)c2c1 | Dose-dependent effect | Dose-dependent effect | Dose-dependent effect | 32.2 | Dose-dependent effect | Dose-dependent effect | Dose-dependent effect | – |
| 48.2 | 21.5 | 34.9 | O=C(CN1CCCC1)Nc1ccc2oc3ccc(NC(=O)CN4CCCC4)cc3c(=O)c2c1 | Dose-dependent effect | Dose-dependent effect | Dose-dependent effect | 35.9 | Dose-dependent effect | Dose-dependent effect | Dose-dependent effect | – |
